Experimental data from ChEMBL document CHEMBL1153096, “Properly substituted 1,4-dioxane nucleus favours the selective M3 muscarinic receptor activation” (Bioorg Med Chem, 2009).
Calls of active or inactive are those of the source. The calls are words filed in the database; no cut-off is given here.

Experiments:
[1] = target: Muscarinic acetylcholine receptor M3 (Cavia porcellus) (UniProt Q8VH26); experiment: Agonist activity at muscarinic M3 receptor in guinea pig ileum assessed as inhibition of electrically-stimulated muscle contraction; assay type: functional, tissue-based
Outline: (§1)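 Male guinea pig (250-350 g, fasted 24 h) ileal segments 2-3 cm, 1.0 g tension, 37 °C, Krebs-Henseleit with carbogen; 45 min equilibration, isometric contractions. Cumulative agonist concentration-response curves; pD2 by linear regression; intrinsic activity relative to bethanechol maximum; means ± SEM of four to six experiments.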

[2] = target: T1, Muscarinic acetylcholine receptor M2 (Homo sapiens, UniProt P08172); experiment: Displacement of [3H]NMS from human muscarinic M2 receptor expressed in CHO cells by microplate scintillation counting; assay type: cell-based
T1 sequence (P08172 whole entry): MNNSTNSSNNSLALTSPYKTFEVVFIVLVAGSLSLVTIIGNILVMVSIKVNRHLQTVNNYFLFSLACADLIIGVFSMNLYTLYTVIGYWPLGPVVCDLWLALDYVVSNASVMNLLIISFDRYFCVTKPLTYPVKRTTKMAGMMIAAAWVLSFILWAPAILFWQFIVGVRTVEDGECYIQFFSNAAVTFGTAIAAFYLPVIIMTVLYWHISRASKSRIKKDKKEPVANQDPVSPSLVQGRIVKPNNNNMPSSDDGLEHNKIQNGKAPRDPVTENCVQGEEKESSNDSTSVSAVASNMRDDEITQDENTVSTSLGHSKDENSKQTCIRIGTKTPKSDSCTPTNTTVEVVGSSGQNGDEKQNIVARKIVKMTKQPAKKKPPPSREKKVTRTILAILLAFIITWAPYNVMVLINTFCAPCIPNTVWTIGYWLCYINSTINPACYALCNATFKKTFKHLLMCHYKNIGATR

[3] = target: T2, Muscarinic acetylcholine receptor M4 (Homo sapiens, UniProt P08173); experiment: Displacement of [3H]NMS from human muscarinic M4 receptor expressed in CHO cells by microplate scintillation counting; assay type: cell-based
T2 sequence (P08173 whole entry): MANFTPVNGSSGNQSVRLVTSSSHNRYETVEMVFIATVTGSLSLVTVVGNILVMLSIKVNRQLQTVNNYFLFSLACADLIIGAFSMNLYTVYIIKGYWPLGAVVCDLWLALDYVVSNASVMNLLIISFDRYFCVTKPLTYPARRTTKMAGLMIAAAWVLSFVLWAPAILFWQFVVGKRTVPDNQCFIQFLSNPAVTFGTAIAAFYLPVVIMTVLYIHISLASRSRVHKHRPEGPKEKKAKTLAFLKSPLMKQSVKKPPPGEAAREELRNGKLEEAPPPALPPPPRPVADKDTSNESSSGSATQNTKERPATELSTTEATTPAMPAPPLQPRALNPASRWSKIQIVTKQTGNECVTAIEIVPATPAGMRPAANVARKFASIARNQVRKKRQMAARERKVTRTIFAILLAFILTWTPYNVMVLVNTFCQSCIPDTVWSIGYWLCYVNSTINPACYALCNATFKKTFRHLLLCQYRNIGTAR

Oryctolagus cuniculus [4] = species: Oryctolagus cuniculus; experiment: Intrinsic activity at muscarinic M1 receptor in New Zealand White rabbit vas deferens assessed as inhibition of electrically-stimulated muscle contraction relative to McN-A-343; assay type: tissue-based
Outline: (§2)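 Prostatic portion of male-free-listed New Zealand white rabbit (3.0-3.5 kg, fasted 24 h) vas deferens in modified Krebs, 31 °C, 95% O2-5% CO2; 45 min stabilisation, field stimulation 2 Hz, 5 ms, 5 V; isometric recording. Cumulative concentration-response curves; pD2 by linear regression; intrinsic activity as fraction of McN-A-343 maximum; means ± SEM of four to six experiments.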

[5] = target: T3, Muscarinic acetylcholine receptor M5 (Homo sapiens, UniProt P08912); experiment: Displacement of [3H]NMS from human muscarinic M5 receptor expressed in CHO cells by microplate scintillation counting; assay type: cell-based
T3 sequence (P08912 whole entry): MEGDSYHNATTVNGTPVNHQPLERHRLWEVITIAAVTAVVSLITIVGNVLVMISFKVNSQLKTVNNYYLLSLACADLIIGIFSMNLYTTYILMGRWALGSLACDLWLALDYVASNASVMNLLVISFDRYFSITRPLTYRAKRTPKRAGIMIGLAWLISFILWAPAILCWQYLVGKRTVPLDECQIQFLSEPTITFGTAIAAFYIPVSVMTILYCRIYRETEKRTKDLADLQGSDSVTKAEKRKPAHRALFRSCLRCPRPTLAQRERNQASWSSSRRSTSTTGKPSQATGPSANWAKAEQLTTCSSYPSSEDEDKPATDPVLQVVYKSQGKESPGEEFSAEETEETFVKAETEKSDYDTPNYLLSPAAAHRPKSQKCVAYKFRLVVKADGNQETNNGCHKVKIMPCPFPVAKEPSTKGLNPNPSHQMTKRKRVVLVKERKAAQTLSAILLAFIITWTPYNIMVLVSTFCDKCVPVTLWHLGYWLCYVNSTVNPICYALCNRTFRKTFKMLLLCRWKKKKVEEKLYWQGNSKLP

Cavia porcellus [6] = species: Cavia porcellus; experiment: Intrinsic activity at muscarinic M4 receptor in guinea pig lung assessed as inhibition of electrically-stimulated muscle contraction relative to bathanecol
Outline: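 Male guinea pig peripheral lung strips (15 × 2 × 2 mm) from lower lobe, 0.3 g resting tension, 37 °C, Krebs-Henseleit with carbogen; 45 min equilibration, isometric contractions. Cumulative agonist concentration-response curves; pD2 by linear regression; intrinsic activity relative to bethanechol maximum; means ± SEM of four to six experiments.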

[7] = (§3) Agonist activity at muscarinic M1 receptor in New Zealand White rabbit vas deferens assessed as inhibition of electrically-stimulated muscle contraction; assay type: functional, Oryctolagus cuniculus; outline: as §2
Cavia porcellus [8] = species: Cavia porcellus; experiment: Intrinsic activity at muscarinic M2 receptor in guinea pig atrium assessed as inhibition of electrically-stimulated muscle contraction relative to bathanecol; assay type: tissue-based; settings: Cardiac atrium
Cavia porcellus [9] = species: Cavia porcellus; experiment: Antagonist activity at muscarinic M4 receptor in guinea pig lung assessed as effect on muscle contraction up to 10 uM; assay type: functional
[10] = target: Muscarinic acetylcholine receptor M3 (Cavia porcellus) (UniProt Q8VH26); experiment: Intrinsic activity at muscarinic M3 receptor in guinea pig ileum assessed as inhibition of electrically-stimulated muscle contraction relative to bathanecol; assay type: tissue-based; outline: as §1
Oryctolagus cuniculus [11] = species: Oryctolagus cuniculus; experiment: Antagonist activity at muscarinic M1 receptor in New Zealand White rabbit vas deferens assessed as effect on muscle contraction up to 30 uM; assay type: functional, tissue-based
[12] = target: Muscarinic acetylcholine receptor M3 (Homo sapiens, UniProt P20309); experiment: Displacement of [3H]NMS from human muscarinic M3 receptor expressed in CHO cells by microplate scintillation counting; assay type: cell-based
Oryctolagus cuniculus [13] = species: Oryctolagus cuniculus; experiment: as §3; assay type: functional; outline: as §2
[14] = Agonist activity at muscarinic M2 receptor in guinea pig atrium assessed as inhibition of electrically-stimulated muscle contraction; assay type: functional, Cavia porcellus, Cardiac atrium
[15] = target: T4, Muscarinic acetylcholine receptor M1 (Homo sapiens, UniProt P11229); experiment: Displacement of [3H]NMS from human muscarinic M1 receptor expressed in CHO cells by microplate scintillation counting; assay type: cell-based
T4 sequence (P11229 whole entry): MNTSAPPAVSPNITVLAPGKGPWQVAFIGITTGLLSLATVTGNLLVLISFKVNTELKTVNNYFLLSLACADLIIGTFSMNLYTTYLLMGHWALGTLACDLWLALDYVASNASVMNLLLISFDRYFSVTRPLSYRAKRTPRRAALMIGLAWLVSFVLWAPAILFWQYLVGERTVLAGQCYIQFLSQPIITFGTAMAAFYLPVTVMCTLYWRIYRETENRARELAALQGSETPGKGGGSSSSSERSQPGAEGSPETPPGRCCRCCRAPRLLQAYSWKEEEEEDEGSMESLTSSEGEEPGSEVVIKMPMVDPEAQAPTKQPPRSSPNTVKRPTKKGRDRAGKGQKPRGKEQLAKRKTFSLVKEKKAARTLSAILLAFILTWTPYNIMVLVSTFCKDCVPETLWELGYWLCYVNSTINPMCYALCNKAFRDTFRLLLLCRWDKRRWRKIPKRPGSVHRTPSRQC

Cavia porcellus [16] = species: Cavia porcellus; experiment: Antagonist activity at muscarinic M2 receptor in guinea pig atrium assessed as effect on muscle contraction up to 10 uM; assay type: functional, tissue-based; settings: Cardiac atrium
[17] = Agonist activity at muscarinic M4 receptor in guinea pig lung assessed as inhibition of electrically-stimulated muscle contraction; assay type: functional, Cavia porcellus
Oryctolagus cuniculus [18] = species: Oryctolagus cuniculus; settings: New Zealand White, Vas deferens
Cavia porcellus [19] = species: Cavia porcellus; experiment: Selectivity ratio of pD2 for guinea pig muscarinic M3 receptor to pD2 for guinea pig muscarinic M2 receptor
Cavia porcellus [20] = species: Cavia porcellus; experiment: Selectivity ratio of pD2 for guinea pig muscarinic M4 receptor to pD2 for guinea pig muscarinic M3 receptor
Cavia porcellus [21] = species: Cavia porcellus; settings: Cardiac atrium
[22] = target: Muscarinic acetylcholine receptor M3 (Cavia porcellus) (UniProt Q8VH26); settings: Ileum

Muscarinic acetylcholine receptor M3 (Cavia porcellus), sequence (Q8VH26 1-587): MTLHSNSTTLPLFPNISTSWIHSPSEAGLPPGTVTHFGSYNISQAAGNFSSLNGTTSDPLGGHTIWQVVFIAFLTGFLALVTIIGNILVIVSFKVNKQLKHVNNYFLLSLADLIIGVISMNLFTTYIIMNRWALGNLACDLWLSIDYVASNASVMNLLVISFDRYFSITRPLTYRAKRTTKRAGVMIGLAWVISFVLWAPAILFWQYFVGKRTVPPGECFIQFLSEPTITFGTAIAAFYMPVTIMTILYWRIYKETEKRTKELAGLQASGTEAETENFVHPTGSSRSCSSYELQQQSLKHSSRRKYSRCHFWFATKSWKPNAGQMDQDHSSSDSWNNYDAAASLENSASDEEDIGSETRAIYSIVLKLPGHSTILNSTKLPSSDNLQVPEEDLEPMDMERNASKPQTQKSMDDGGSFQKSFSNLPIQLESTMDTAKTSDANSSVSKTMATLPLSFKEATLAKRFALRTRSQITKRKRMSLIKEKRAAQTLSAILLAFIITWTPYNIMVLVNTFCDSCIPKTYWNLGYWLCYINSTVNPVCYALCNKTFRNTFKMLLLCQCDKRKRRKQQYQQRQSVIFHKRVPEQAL
Muscarinic acetylcholine receptor M3, sequence (P20309 whole entry): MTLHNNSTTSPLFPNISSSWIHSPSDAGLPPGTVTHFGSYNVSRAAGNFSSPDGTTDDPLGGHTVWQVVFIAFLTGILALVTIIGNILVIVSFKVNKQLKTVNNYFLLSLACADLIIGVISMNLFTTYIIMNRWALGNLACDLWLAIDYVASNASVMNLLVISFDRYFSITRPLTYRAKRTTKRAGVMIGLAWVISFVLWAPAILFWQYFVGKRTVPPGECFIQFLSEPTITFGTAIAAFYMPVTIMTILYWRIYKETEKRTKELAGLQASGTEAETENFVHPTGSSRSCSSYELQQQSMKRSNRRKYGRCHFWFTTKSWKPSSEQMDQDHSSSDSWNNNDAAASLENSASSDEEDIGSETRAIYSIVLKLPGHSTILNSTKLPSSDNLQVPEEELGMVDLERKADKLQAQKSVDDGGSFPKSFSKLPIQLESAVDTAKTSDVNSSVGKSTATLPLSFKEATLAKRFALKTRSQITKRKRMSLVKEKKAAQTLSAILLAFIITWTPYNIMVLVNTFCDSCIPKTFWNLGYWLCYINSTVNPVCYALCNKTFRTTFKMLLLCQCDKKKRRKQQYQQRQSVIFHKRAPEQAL

Structure (SMILES)	pD2 [1]	Ki [2] [µM]	Ki [3] [µM]	Ki [5] [µM]	Intrinsic activity (Cavia porcellus [6])	Intrinsic activity (Cavia porcellus [8])	Intrinsic activity [10]	pKb (Oryctolagus cuniculus [11])	Ki [12] [µM]	pD2 (Oryctolagus cuniculus [13])	pD2 [14]	Ki [15] [µM]	pD2 [17]	further results
C[C@@H]1COC[C@@H](C[N+](C)(C)C)O1.[I-]	6.02	4.9	87.1	67.6	1	1								Intrinsic activity (Oryctolagus cuniculus [4]): 1; pD2 [7]: 5.08
CC1(C)OC[C@@H](C[N+](C)(C)C)OC1(C)C.[I-]	5.09	46.8	53.7	66.1		0.71	0.93	inactive	40.7	inactive	5.12	> 100		pKb (Cavia porcellus [9]): inactive
CC1(C)CO[C@H](C[N+](C)(C)C)CO1.[I-]	4.91	95.5	> 100	> 100	0.22		0.68	inactive	77.6	inactive		> 100	4.85	pKb (Cavia porcellus [16]): inactive
C[N+](C)(C)CC#CCOC(=O)Nc1cccc(Cl)c1.[Cl-]														pD2 [7]: 6.4
C[C@H]1COC[C@@H](C[N+](C)(C)C)O1.[I-] (relative stereo)	7.34	1.58	11.5	7.76		1								Intrinsic activity (Oryctolagus cuniculus [4]): 1; pD2 [7]: 5.65
C[C@H]1CO[C@H](C[N+](C)(C)C)CO1.[I-] (relative stereo)		17.4	> 100	63.1	0.57	0.95	1		44.7	inactive		> 100	5.08	pKb (Oryctolagus cuniculus [18]): inactive
C[C@@H]1OC[C@@H](C[N+](C)(C)C)OC1(C)C.[I-] (relative stereo)	5.7	33.9	30.2	16.6		0.46	0.66		10.5		4.99	38		pKb (Cavia porcellus [9]): inactive
C[C@@H]1OC[C@@H](C[N+](C)(C)C)O[C@@H]1C.[I-] (relative stereo)	4.91	89.1	> 100	> 100		0.27	0.85	inactive	> 100	inactive	5.04	> 100		pKb (Cavia porcellus [9]): inactive
C[C@H]1OC[C@@H](C[N+](C)(C)C)O[C@@H]1C.[I-] (relative stereo)	6.7	16.6	> 100	> 100	0.65	0.89	1.18		> 100		5.01	> 100	4.59	Selectivity ratio (Cavia porcellus [19]): 49; Selectivity ratio (Cavia porcellus [20]): 141
C[C@@H]1CO[C@H](C[N+](C)(C)C)CO1.[I-] (relative stereo)		11.2	93.3	93.3	0.55	1	1		66.1	inactive		> 100		pKb (Oryctolagus cuniculus [18]): inactive
C[C@H]1O[C@H](C[N+](C)(C)C)COC1(C)C (relative stereo)	inactive	72.4	87.1	83.2				inactive	46.8	inactive		95.5		pKb (Cavia porcellus [9]): inactive; pKb (Cavia porcellus [16]): inactive; pKb (Cavia porcellus [21]): inactive; pKb [22]: inactive
C[C@@H]1OC[C@@H](C[N+](C)(C)C)O[C@H]1C.[I-] (relative stereo)	6.95	13.8	30.9	15.5	0.35	0.8	0.88	inactive	11	inactive	4.93	24.5	5.08	Selectivity ratio (Cavia porcellus [19]): 105; Selectivity ratio (Cavia porcellus [20]): 74
C[C@@H]1O[C@H](C[N+](C)(C)C)CO[C@@H]1C.[I-] (relative stereo)	5.27	20	> 100	97.7	0.5	0.91	1		> 100		5.18	> 100	5	
CC(C[N+](C)(C)C)OC(N)=O.[Cl-] (configuration not stated) [BETHANECHOL CHLORIDE]	6.16										5.88		5.01	
